ChEMBL document CHEMBL1138854, “Synthesis and antitumor activity of guanylhydrazones from 6-(2,4-dichloro-5-nitrophenyl)imidazo[2,1-b]thiazoles and 6-pyridylimidazo[2,1-b]thiazoles(1)” (2006)
Where “and” joins values, the source holds several entries; their conditions need not be identical. Equal values may be shown once. Calls of active or inactive are those of the source. The rule behind the calls is not given here.

How the values were obtained:
[1] = Antitumor activity against ovarian cell lines of the NCI60 panel; format: functional; conditions: Homo sapiens; for TGI: read-out: pTGI (converted)
Summary of the method: (§1)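 Run by NCI in the 60-cell-line panel (details in Supporting Information). Highest concentration 10^-4 M unless noted (one case 10-2.6 M). Values expressed as -log molar concentration giving 50% growth inhibition (pGI50), total cytostasis (pTGI) or 50% cell kill (pLC50); only values >4.00 reported; mean graph midpoint is the calculated panel mean.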

[2] = Antitumor activity against breast cell lines of the NCI60 panel; format: functional; conditions: Homo sapiens; for TGI: read-out: pTGI (converted); summary of the method: as §1
[3] = Antitumor activity against prostate cell lines of the NCI60 panel; format: functional; conditions: Homo sapiens; for TGI: read-out: pTGI (converted); summary of the method: as §1
[4] = Antitumor activity against leukemia cell lines of the NCI60 panel; format: functional; conditions: Homo sapiens; for TGI: read-out: pTGI (converted); summary of the method: as §1
[5] = Antitumor activity against melanoma cell lines of the NCI60 panel; format: functional; conditions: Homo sapiens; for TGI: read-out: pTGI (converted); summary of the method: as §1
NSCLC = assay: Antitumor activity against NSCLC cell lines of the NCI60 panel; format: functional; conditions: Homo sapiens; for TGI: read-out: pTGI (converted); summary of the method: as §1
[6] = Antitumor activity against colon cell lines of the NCI60 panel; format: functional; conditions: Homo sapiens; for TGI: read-out: pTGI (converted); summary of the method: as §1
[7] = Antitumor activity against renal cell lines of the NCI60 panel; format: functional, Homo sapiens; conditions: for TGI: read-out: pTGI (converted); summary of the method: as §1
[8] = Antitumor activity against CNS cell lines of the NCI60 panel; format: functional; conditions: Homo sapiens; for TGI: read-out: pTGI (converted); summary of the method: as §1
HL-60 = assay: Mitochondrial potential in HL60 cells assessed as decrease in ATP level at 0.5 uM; format: functional, cell-based; conditions: Homo sapiens
[9] = target: T1, S-adenosylmethionine decarboxylase proenzyme (Homo sapiens) (UniProt P17707); assay: Inhibition of SAMDC in HL60 cells by release of radioactive CO2 from [14C-carboxyl]S-adenosylmethionine; conditions: HL-60
T1 sequence (whole entry): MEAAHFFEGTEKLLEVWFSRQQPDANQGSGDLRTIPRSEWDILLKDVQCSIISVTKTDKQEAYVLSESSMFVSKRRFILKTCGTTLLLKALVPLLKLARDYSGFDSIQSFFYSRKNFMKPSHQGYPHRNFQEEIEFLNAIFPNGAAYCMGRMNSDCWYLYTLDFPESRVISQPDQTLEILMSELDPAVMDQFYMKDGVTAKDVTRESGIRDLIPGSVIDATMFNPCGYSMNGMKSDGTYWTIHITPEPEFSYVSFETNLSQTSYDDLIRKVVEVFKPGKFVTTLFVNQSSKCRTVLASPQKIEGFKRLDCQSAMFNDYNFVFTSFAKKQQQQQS

| Structure (SMILES) | GI50 [1] [µM] | TGI [1] [µM] | GI50 [2] [µM] | TGI [2] [µM] | GI50 [3] [µM] | TGI [3] [µM] | GI50 [4] [µM] | TGI [4] [µM] | GI50 [5] [µM] | TGI [5] [µM] | GI50 (NSCLC) [µM] | TGI (NSCLC) [µM] | GI50 [6] [µM] | TGI [6] [µM] | GI50 ([7]; Homo sapiens, renal) [µM] | TGI ([7]; Homo sapiens, renal) [µM] | GI50 [8] [µM] | TGI [8] [µM] | further results |
| --- | --- | --- | --- | --- | --- | --- | --- | --- | --- | --- | --- | --- | --- | --- | --- | --- | --- | --- | --- |
| N=C(N)N/N=C/c1c(-c2cc([N+](=O)[O-])c(Cl)cc2Cl)nc2n1CCS2 | 1.32 | 2.82 | 0.617 | 10.5 | 0.813 | 3.09 | 0.339 | 3.16 | 0.759 | 2.51 | 1.15 | 2.57 | 0.447 | 2.19 | 1.17 | 2.88 | 0.302 | 9.55 |  |
| Cc1cn2c(/C=N/NC(=N)N)c(-c3cccnc3)nc2s1 | 15.8 | 36.3 | 7.08 | 22.4 | 6.92 | 24.5 | 4.79 | 51.3 | 10.2 | 25.7 | 13.8 | 36.3 | 5.62 | 20.9 | 9.55 |  | 12 | 28.2 |  |
| N=C(N)N/N=C/c1c(-c2ccccn2)nc2sc(Cl)cn12 | 7.08 | 14.5 | 8.91 | 20.9 | 9.33 | 17.8 | 4.37 | 13.2 | 7.76 | 15.1 | 8.71 | 18.6 | 7.08 | 15.1 | 7.94 | 15.1 | 5.62 | 11.5 |  |
| Cc1csc2nc(-c3cc([N+](=O)[O-])c(Cl)cc3Cl)c(/C=N/N=C(N)N)n12 | 17 | 37.2 | 15.5 | 32.4 | 16.6 | 35.5 | 2.51 | 25.7 | 16.2 | 31.6 | 17 | 35.5 | 15.1 | 33.1 | 17 | 33.1 | 17.8 | 34.7 |  |
| N=C(N)N/N=C/c1c(-c2ccc(Cl)c([N+](=O)[O-])c2)nc2n1CCS2 | 9.77 | 30.9 | 11.5 | 27.5 | 6.61 | 20.9 | 3.09 | 13.2 | 8.32 | 24 | 10.5 | 38.9 | 6.61 | 17.4 | 10 |  | 6.92 | 25.7 |  |
| Cc1sc2nc(-c3ccncc3)c(/C=N/NC(=N)N)n2c1C | 53.7 | 97.7 | 43.7 | 91.2 | 55 |  | 30.2 | 95.5 | 38 | 83.2 | 38.9 | 97.7 | 35.5 | 79.4 | 39.8 | 89.1 | 38.9 | 93.3 |  |
| Cc1cn2c(/C=N/NC(=N)N)c(-c3ccncc3)nc2s1 | 16.6 | 34.7 | 34.7 | 47.9 | 17.4 | 32.4 | 9.77 | 28.2 | 19.5 | 39.8 | 16.6 | 33.1 | 15.8 | 34.7 | 23.4 | 42.7 | 16.2 | 30.9 |  |
| CCc1cn2c(/C=N/NC(=N)N)c(-c3cc([N+](=O)[O-])c(Cl)cc3Cl)nc2s1 | 1.58 | 3.09 | 1.66 | 4.27 | 1.58 | 3.09 | 0.933 | 3.24 | 1.51 | 2.82 | 1.7 | 3.16 | 1.38 | 2.95 | 1.51 |  | 1.45 | 2.82 |  |
| N=C(N)N/N=C/c1c(-c2ccncc2)nc2sc(Cl)cn12 | 10.2 | 20.9 | 13.2 | 40.7 | 17.4 | 33.1 | 3.8 | 11.7 | 5.89 | 13.8 | 6.76 | 17 | 8.13 | 27.5 | 6.61 |  | 7.76 | 20 | Activity (HL-60): inactive; Activity [9]: inactive |
| Cc1cn2c(/C=N/NC(=N)N)c(-c3cc([N+](=O)[O-])c(Cl)cc3Cl)nc2s1 | 2.09 | 19.5 | 4.17 |  |  | 2.34 | 1.62 |  | 2.29 |  | 2.51 | 19.5 | 0.661 | 49 | 2.09 | 11.7 | 2.14 |  | LC50 ([7]; Homo sapiens, renal, read-out: Log LC50 (converted)): 60.3 µM |
| CC(/C=N/NC(=N)N)=N\NC(=N)N [MITOGUAZONE] | 15.8 | 316 | 15.8 | 316 | 100 | 1580 | 7.94 | 631 | 39.8 | 316 | 25.1 | 316 | 12.6 | 501 | 20 |  | 20 | 251 | LC50 [7]: 501 µM and 2000 µM |
| Cc1cn2c(/C=N/NC(=N)N)c(-c3ccccn3)nc2s1 | 17.4 | 63.1 | 8.91 | 37.2 | 7.94 | 39.8 | 3.63 |  | 9.77 | 28.8 | 10.2 | 32.4 | 8.13 | 29.5 | 7.94 |  | 8.13 | 26.9 |  |
| N=C(N)N/N=C/c1c(-c2cccnc2)nc2sc(Cl)cn12 | 15.5 | 36.3 | 16.6 | 46.8 | 15.1 | 28.2 | 13.8 | 42.7 | 18.2 | 36.3 | 20 | 41.7 | 8.51 | 21.9 | 18.2 | 35.5 | 15.1 | 31.6 |  |
| N=C(N)N/N=C/c1c(-c2cc([N+](=O)[O-])c(Cl)cc2Cl)nc2sccn12 | 1.86 | 3.55 | 2.82 | 6.03 | 2.09 |  | 1.45 | 4.27 | 1.58 | 3.02 | 1.78 | 3.47 | 1.02 | 2.14 | 2 |  | 1.55 | 3.47 |  |
| N=C(N)N/N=C/c1c(-c2cc([N+](=O)[O-])c(Cl)cc2Cl)nc2sc(Cl)cn12 | 19.5 | 66.1 | 10.5 | 38.9 | 19.1 | 93.3 | 3.55 | 44.7 | 11.2 | 53.7 | 22.9 | 72.4 | 5.75 | 50.1 | 29.5 | 81.3 | 10.7 | 64.6 |  |
| Cc1sc2nc(-c3cc([N+](=O)[O-])c(Cl)cc3Cl)c(/C=N/NC(=N)N)n2c1C | 5.25 | 24 | 7.24 | 35.5 | 9.12 | 38 | 2.09 | 22.4 | 5.01 | 16.2 | 11 | 47.9 | 4.27 | 29.5 | 8.71 |  | 11.2 | 67.6 |  |
| CCCc1cn2c(/C=N/NC(=N)N)c(-c3cc([N+](=O)[O-])c(Cl)cc3Cl)nc2s1 | 1.62 | 3.02 | 1.74 | 3.47 | 1.74 | 3.39 | 0.724 | 1.95 | 1.66 | 3.09 | 1.74 | 3.24 | 1.48 | 2.75 | 1.66 | 3.09 | 1.66 | 3.09 | Activity (HL-60): inactive; Activity [9]: inactive |
